High-throughput results (PubChem BioAssay)
AHR act – human AHR activation | P35869 | activation, % at 5 µM | 320,000 tested, 2.5% active | AHR-responsive luciferase reporter cells, luminescence; in the data active means activation above about 47%;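 further: 0% = vehicle wells and 100% = reference agonist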
PERK inhibitor – inhibitors of human PERK kinase; Q9NZJ5; CHO PERK-DD fusion, SEAP luminescence translation reporter; inhibition, % at 5.6 µM; 220,000 tested, 0.17% active; AID 1416;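 active means inhibition above the mean inhibition of all tested compounds plus 3 SD, set separately per screening campaign, cut at about 2.9% in these data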;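 further: PERK kinase domain activated by AP20187 dimerizer at 100 nM; 0% = DMSO with dimerizer and 100% = rapamycin at 8.4 µM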
APP 5'UTR act – activates APP 5'UTR luciferase reporter | activation, % at 2 µM | AID 1276 | 190,000 tested, 1% active | SH-SY5Y APP 5'UTR luciferase reporter, luminescence; zero percent = DMSO vehicle wells;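 active means activation above a set limit, based on mean plus 3 SD of controls, cut at about 140% in these data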
NF-kB neuron act – raises NF-kB expression in human neuronal cells; NF-kB reporter expression; hits give high values; AID 1239; 190,000 tested, 1.6% active; fold change at 12.5 µM; in the data active means fold change above about 3.3
MDM2 E3 inh – blocks human Mdm2 ubiquitin ligase activity | cell-based MDM2 ubiquitination luciferase reporter, 2 h; 0 = plate control, 100 = twice control, blank-subtracted | signal enhancement, % at 5 µM | 210,000 tested, 0.11% active | Q00987 | AID 1230;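 active means signal enhancement of 30% or more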;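 further: luminescence tracks abundance of the self-degrading MDM2-luciferase fusion protein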
Target sequence (Q00987 whole entry, looked up, the tested form may be a part): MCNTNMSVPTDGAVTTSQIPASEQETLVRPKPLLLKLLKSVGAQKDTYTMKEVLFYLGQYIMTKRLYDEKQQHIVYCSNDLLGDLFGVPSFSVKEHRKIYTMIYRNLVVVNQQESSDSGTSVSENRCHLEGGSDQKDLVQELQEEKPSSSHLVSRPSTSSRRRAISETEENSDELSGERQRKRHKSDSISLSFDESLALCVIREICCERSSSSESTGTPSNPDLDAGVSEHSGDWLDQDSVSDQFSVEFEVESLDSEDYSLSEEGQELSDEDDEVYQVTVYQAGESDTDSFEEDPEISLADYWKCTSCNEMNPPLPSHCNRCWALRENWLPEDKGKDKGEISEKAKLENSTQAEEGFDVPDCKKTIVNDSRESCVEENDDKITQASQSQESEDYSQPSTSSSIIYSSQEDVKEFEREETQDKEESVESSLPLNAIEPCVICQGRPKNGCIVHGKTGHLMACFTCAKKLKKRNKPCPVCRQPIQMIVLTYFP
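Material: stable MDM2–luciferase fusion reporter cells / Quantity: 2000 cells/well / Dosing: single 5 µM compound dose, 0.2% final DMSO / Buffer or medium: DMEM / Schedule: 4 h cell settling then 2 h compound exposure, 37 °C / Detection: luminescence with SteadyLite reagent, 15 min at room temperature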
STAT1 act – increases IFN-gamma driven STAT1 reporter signal; NIH 3T3 STAT1-luciferase reporter, luminescence; 100% = IFN-gamma alone, no compound; activation (% of control), % at 5.5 µM; 200,000 tested, 2.6% active; AID 932;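 active means activation above the screen-wide mean activation plus 3 SD, cut at about 130% in these data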;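 further: raw ratio to IFN-gamma control signal so 100% means no change and 0% no light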
STAT1 act conf – confirmation of STAT1 signaling activators; shares compounds with STAT1 act; NIH 3T3 STAT1-luciferase reporter, IFN-gamma potentiation, luminescence; 100% = IFN-gamma EC80 alone, no compound; activation (% of control), % at 5.7 µM; 1,200 tested, 97% active;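 active means activation above a set limit carried over from the earlier primary STAT1 screen, cut at about 140% in these data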;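 further: simple ratio to median IFN-gamma plus DMSO wells so 0% means no light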
NFkB act STAT1ct – NF-kappaB activation in STAT1 activator counter-screen | shares compounds with STAT1 act | HEK293T NF-kB luciferase reporter, TNF-alpha stimulated, luminescence; 100% = TNF-alpha with vehicle only | activation (% of control), % at 5.7 µM | 1,200 tested, 43% active;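 active means activation above the mean of solvent-only control wells plus 3 SD, set per campaign, cut at about 130% in these data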;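 further: TNF-alpha given at a submaximal dose yielding about 80% of full reporter signal; values are well signal over median control so 100% means no change and 0% no light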
STAT3 act STAT1c – counter-screen for STAT1 activators: human STAT3 activation; 1,200 tested, 46% active; activation (% of control), % at 5.7 µM; U3A cells STAT3-luciferase reporter, IL-6, luminescence; cells lack STAT1; 100 = IL-6 alone, no compound effect; shares compounds with STAT1 act;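 active means activation above the solvent-only control well mean plus 3 SD, set per plate batch, cut at about 110% in these data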;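 further: 0% = no luminescence and 100% = median IL-6 plus DMSO wells; higher means more STAT3 reporter activation so hits are non-selective activators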
* hit, by the source's call; x = no result shown. Hits are enriched below; roughly 4.5% of the tested compounds scored in any of these assays.

SMILES	AHR act	PERK inhibitor	APP 5'UTR act	NF-kB neuron act	MDM2 E3 inh	STAT1 act	STAT1 act conf	NFkB act STAT1ct	STAT3 act STAT1c
CCC(=O)Nc1nc(-c2ccc3c(c2)OCCO3)cs1	13	1	147*	7.1*	-20	153*	212*	145*	110
O=C(Nc1ncc(Cc2ccccc2)s1)C1COc2ccccc2O1 (stereo unspecified)	0	0	164*	3.2	-15	184*	192*	132	114*
CCOc1ccc(C(=O)Nc2ccc3c(c2)OCCO3)cc1OC	11	0	47	1.6	-27	126	x	x	x
COc1ccc2nc(NC(=O)CSc3ccccc3)sc2c1	11	-1	8	1.6	-14	112	x	x	x
COc1ccc2c(c1OC)C(=O)OC2Nc1nc(-c2cc3ccccc3oc2=O)cs1 (stereo unspecified)	-6	0	153*	6.7*	-20	182*	195*	117	102
CN(Cc1ccccc1F)C(=O)CN1c2cccc3cccc(c23)S1(=O)=O	-1	x	x	x	x	x	x	x	x
COc1ccc2c(C(=O)CCl)c[nH]c2c1	39	1	x	x	x	x	x	x	x
O=C(Nc1ccc(-c2nc3ccccc3o2)cc1)c1cccnc1	40	-1	45	2.6	-11	166*	185*	146*	98
COC(=O)c1c(C)[nH]c(C(=O)OCc2ccc(F)cc2)c1C	6	0	68	2.7	-18	152*	163*	125	103
O=C(CSc1ccc2nnc(-c3cccnc3)n2n1)NCc1ccc2c(c1)OCO2	14	1	-6	0.93	-23	105	x	x	x
CC(=O)c1cccc(NC(=S)NC(=O)c2ccc(Cl)cc2)c1	16	0	10	2.5	-1	162*	173*	118	108
O=[N+]([O-])c1ccccc1N/N=C/c1ccc2c(c1)OCO2	x	0	139*	3	-41	152*	226*	121	117*
O=C(NNC(=O)c1ccccc1O)c1ccc(Cl)c(S(=O)(=O)N2CCCCC2)c1	19	x	x	x	x	x	x	x	x
CC(=O)c1cccc(Nc2nc(-c3ccccc3)cs2)c1	56*	0	170*	4.8*	-28	168*	230*	152*	112*
C=CCN1N=C(/C=C/c2ccc(OC)cc2)CCC1=O	11	x	x	x	x	x	x	x	x
CCOCC(=O)Nc1nc2ccc(OCC)cc2s1	1	0	84	2.8	-23	152*	167*	125	101
c1ccc(-c2nc(-c3cccs3)[nH]c2-c2ccccc2)cc1	3	1	-1	1	-6	102	x	x	x
O=C(Nc1ccn(Cc2ccc(Cl)cc2)n1)c1ccccc1	7	1	47	2.5	-15	151*	152*	122	112*
COc1ccc(N(/N=C2\Sc3ccccc3C2=O)C(C)=O)cc1	x	0	172*	4.8*	-12	151*	191*	123	110
C(=N\Nc1nc2ccccc2[nH]1)/c1ccccc1	30	0	128	1	10	124	x	x	x
Nc1c(-c2ccccc2)cnc2cc(-c3ccccc3)nn12	x	3	290*	4.8*	-17	158*	276*	134*	98
COc1ccccc1NC(=S)N/N=C/c1ccc(O)cc1	19	-2	124	4*	-20	159*	209*	131	94
OCCNc1c2ccccc2nc2ccccc12	7	0	6	0.92	2	158*	159*	133	117*
Cc1cc(/C=N/NC(=O)c2nn(C)cc2Cl)c(C)n1-c1cccc(Br)c1	5	-1	4	1.5	-23	159*	113	108	91
CCn1cc(C(=O)NCCCOC)c(=O)c2cc(S(=O)(=O)N3CCCC3)ccc21	2	x	x	x	x	x	x	x	x
SMILES	AHR act	PERK inhibitor	APP 5'UTR act	NF-kB neuron act	MDM2 E3 inh	STAT1 act	STAT1 act conf	NFkB act STAT1ct	STAT3 act STAT1c
COc1ccc(NC(=O)/C(Cl)=C(/Cl)S(=O)(=O)Cc2ccccc2)cn1	x	-2	-77	0.27	-10	170*	160*	90	116*
Cc1c(C(c2ccc(C(=O)O)cc2)c2c(C)n(C)n(-c3ccccc3)c2=O)c(=O)n(-c2ccccc2)n1C	1	x	x	x	x	x	x	x	x
S=C(c1ccc(-c2ccc(Cl)cc2)o1)N1CCCCC1	6	0	184*	4.9*	-7	181*	222*	138*	115*
COc1cccc(C2=NOC(C(=O)NC3CCCCC3)C2)c1 (stereo unspecified)	1	-1	19	1.1	-9	95	x	x	x
C(=C\c1nc(-c2ccccc2)no1)/c1ccccc1	13	1	135*	8.6*	-31	154*	207*	121	101
N#C/C(=C\c1cccs1)C(=O)Nc1nccs1	15	0	54	4.1*	-4	207*	229*	150*	114*
CCc1c(C)[nH]c(C(=O)OCc2ccccc2)c1C	x	1	24	2.5	0	152*	146*	118	92
N/C(=N\OC(=O)COc1cc(Cl)c(Cl)cc1Cl)c1ccccn1	1	2	161*	5.4*	-10	159*	192*	143*	113*
CC(/C=C/c1ccc(OCc2ccccc2)cc1)=N\O	-5	0	94	3.1	-5	157*	177*	134*	112*
CC(=O)NN1C(=O)/C(=C\c2ccc(Cl)cc2)SC1=S	2	1	-12	1.1	-7	102	x	x	x
Cc1ccc(S(=O)(=O)NCC(=O)NCC2CCCCC2)cc1C	1	x	x	x	x	x	x	x	x
CC12CC3CC(C)(C1)CC(C(=O)NNC(=O)c1ccncc1)(C3)C2	4	x	x	x	x	x	x	x	x
Cn1ncc(N)c1C(=O)Nc1cccc(C(F)(F)F)c1	46	0	-15	1.2	1	106	x	x	x
CCC(C)[C@H]1CN=C(N)N1CCc1cccc(F)c1 (stereo partly specified)	1	x	x	x	x	x	x	x	x
COc1nc(-c2ccc(C)cc2)ccc1-c1noc(-c2ccco2)n1	9	1	13	1.3	-15	115	x	x	x
COc1cc(O)cc2occ(-c3ccc(O)cc3)c(=O)c12	0	0	11	1.4	-5	104	x	x	x
Cc1sc2nc3c4ccccc4c(NCc4ccco4)nn3c(=O)c2c1C	-5	1	136*	3.8*	-73	157*	208*	155*	114*
